Bioassay records deposited in PubChem by Broad Institute.
This excerpt belongs to a sample that is enriched for hits.
T cruzi growth-1: inhibitors of T. cruzi proliferation; T. cruzi beta-gal in NIH3T3, GalScreen luminescence, 90 h; AID 624255; inhibition, % at 8.34 µM; 77,000 tested, 5.9% active;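 active = mean inhibition above about 93%, with at least 55% of replicates each passing it, limit read from the data, passing the limit was not always enough; inconclusive = only one of those two conditions holds; inactive = neither condition holds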
KDM4C inh: blocks human GASC-1 (KDM4C) demethylase activity | GST-KDM4C 2-372, H3K9me3 peptide, LANCE TR-FRET | 96,000 tested, 0.15% active | Q9H3R0 | inhibition, % at 12.5 µM;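 active = mean replicate inhibition above about 25%, with at least 55% of replicates also reaching it, limit read from the data, passing the limit was not always enough; inconclusive = only one of those two conditions met; inactive = neither condition met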
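Test system: N-terminal GST-fused human GASC-1 (KDM4C) fragment, residues 2-372; quantity: GASC-1 enzyme at 10 nM final in reaction; dosing: single dose; schedule: 30 min demethylation and 1 h detection at room temperature; signal: LANCE TR-FRET, excitation 340 nm, emissions 618 and 671 nm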
IDH1 mut inh: blocks human IDH1 R132H reductase activity; O75874; diaphorase/resazurin fluorescence, 60 min; inhibition, % at 10 µM; 70,000 tested, 0.18% active; in the data active = inhibition above about 34%; inconclusive = no clear call, values can overlap the other calls; inactive = below about 11%;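 also: 0% = DMSO and 100% = no enzyme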
Target sequence (O75874 whole entry R132H): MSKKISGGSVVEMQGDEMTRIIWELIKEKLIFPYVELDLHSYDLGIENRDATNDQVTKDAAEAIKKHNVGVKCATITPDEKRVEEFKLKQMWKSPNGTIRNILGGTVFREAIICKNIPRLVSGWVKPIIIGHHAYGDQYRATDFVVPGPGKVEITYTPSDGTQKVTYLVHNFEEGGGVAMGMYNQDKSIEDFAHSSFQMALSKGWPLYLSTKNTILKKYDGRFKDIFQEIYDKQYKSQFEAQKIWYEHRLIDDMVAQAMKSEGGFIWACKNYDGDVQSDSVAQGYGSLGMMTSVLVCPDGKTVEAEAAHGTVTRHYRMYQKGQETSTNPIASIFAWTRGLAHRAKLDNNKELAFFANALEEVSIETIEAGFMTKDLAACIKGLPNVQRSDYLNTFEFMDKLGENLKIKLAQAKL
T cruzi growth-2: blocks T. cruzi growth in NIH3T3 host cells; AID 651739; inhibition, % at 8.35 µM; T. cruzi beta-gal in NIH3T3, GalScreen luminescence, 90 h; shares compounds with T cruzi growth-1; 5,600 tested, 72% active;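 active = mean replicate inhibition above about 95% and at least 55% of replicates individually reaching it, limit read from the data; inconclusive = only one of the two criteria is met; inactive = neither criterion is met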
T cruzi growth-3: blocks T. cruzi growth in NIH3T3 host cells. 5,600 tested, 21% active. shares compounds with T cruzi growth-1. T. cruzi beta-gal in NIH3T3, GalScreen luminescence, 90 h. inhibition, % at 2.09 µM. AID 651740;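 active = mean inhibition above about 95%, with at least 55% of replicates also reaching it, limit read from the data; inconclusive = meets just one of the two conditions; inactive = meets neither condition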;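 also: plate controls were neutral control median for no effect and positive control median for full effect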
NIH3T3 tox: cytotoxicity in mouse NIH/3T3 fibroblasts | shares compounds with T cruzi growth-1 | NIH/3T3 viability, CellTiter-Glo ATP luminescence, 90 h | cytotoxicity (signal decrease), % at 8.35 µM | 5,600 tested, 14% active | AID 651742;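 active = mean signal decrease across replicates above about 35% based on untreated-well scatter, with enough replicates individually passing, limit read from the data; inconclusive = no rule stated though some were filed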;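 also: 0% = median of neutral control wells and 100% = median of positive control wells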
3T3 cytotox 2: cytotoxicity in mouse NIH/3T3 fibroblasts | 5,600 tested, 56% active | shares compounds with T cruzi growth-1 | NIH/3T3 viability, CellTiter-Glo ATP luminescence, 90 h | inhibition, % at 24.9 µM | AID 651744;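 active = mean loss of cell viability signal at or above a set limit, and enough replicates individually reaching it; inconclusive = meets only the mean limit or only the replicate share; inactive = meets neither condition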;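 also: 0% = median of neutral control wells and 100% = median of positive control wells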
Active calls of the source: *; u = inconclusive; x = not tested or not shown; ! = not active in a repeat.

SMILES | T cruzi growth-1 | KDM4C inh | IDH1 mut inh | T cruzi growth-2 | T cruzi growth-3 | NIH3T3 tox | 3T3 cytotox 2
OC[C@@H]1Nc2ccc(C#Cc3ccc(F)cc3)cc2[C@H]2[C@@H]1CCN2Cc1ccc2c(c1)OCO2 | 142* | 0 | x | 109* | 108* | 41* | 104*
C#CCOc1ccc(C(Nc2ccccn2)c2ccc3cccnc3c2O)cc1 (stereo unspecified) | x | x | 1 | x | x | x | x
O=C(COc1ccc(C2CCCCC2)cc1)Nc1cccc2ncccc12 | x | x | 0 | x | x | x | x
CCCC#Cc1ccc([C@@H]2[C@H]3CN(Cc4cccnc4)CCCCN3[C@H]2CO)cc1 | 92 | 0 | x | x | x | x | x
C[C@@H]1CCCCO[C@@H](CN(C)CC2CC2)[C@@H](C)CN([C@H](C)CO)C(=O)c2cc(NC(=O)Nc3ccc(C(F)(F)F)cc3)ccc2O1 | 98* | -1 | 1 | 99* | 107* | 32 | 101*
O=C(Nc1ccc(Cc2ccc(O)c(NC(=O)c3ccccc3F)c2)cc1O)c1ccccc1F | x | x | 0 | x | x | x | x
N#C[C@H]1[C@@H](c2ccc(C#Cc3ccc(F)cc3)cc2)[C@H](CO)N1C(=O)C1CC1 | 93 | -2 | x | x | x | x | x
Cc1cccc(S(=O)(=O)N2CC[C@@H]3[C@H]2c2cc(-c4ccccc4F)ccc2N[C@@H]3CO)c1 | 15 | 0 | x | x | x | x | x
Cn1cnc(S(=O)(=O)N2CCCCN3[C@@H](CO)[C@H](c4ccc(-c5ccccc5F)cc4)[C@@H]3C2)c1 | 31 | 0 | x | x | x | x | x
N#C[C@@H]1[C@@H](c2ccc(C#CC3CC3)cc2)[C@H](CO)N1C(=O)c1cccc(F)c1 | 97* | 1 | x | 105* | 110* | 20 | 12
C[C@H]1CCCCO[C@@H](CN(C)C(=O)Nc2ccc(F)cc2)[C@@H](C)CN([C@@H](C)CO)C(=O)c2cc(NC(=O)Cc3ccccc3)ccc2O1 | 113* | -2 | x | 67 | 55 | -25 | 2
C[C@@H]1CN([C@H](C)CO)C(=O)Cc2cc(NS(=O)(=O)c3ccccc3)ccc2O[C@@H]1CN(C)Cc1ccc(-c2ccccc2)cc1 | 67 | 6 | 2 | x | x | x | x
O=C(Nc1ccc(F)cc1)N1CCCCN2[C@H](CO)[C@@H](c3ccc(C#CC4CC4)cc3)[C@H]2C1 | 113* | 0 | x | 111* | 84 | 28 | 105*
CCCC#Cc1ccc([C@H]2[C@H]3CN(CC4CC4)CCCCN3[C@H]2CO)cc1 | 48 | -1 | x | x | x | x | x
CC(C)CC#Cc1ccc2c(c1)O[C@@H](CN(C)C(=O)c1cccc(F)c1)[C@H](C)CN([C@H](C)CO)S2(=O)=O | 110* | 0 | 0 | 105* | 91 | 31 | 105*
O=C(Nc1cc(F)ccc1F)N1CCCCN2[C@H](CO)[C@H](c3ccc(-c4cccnc4)cc3)[C@H]2C1 | 104* | 0 | x | 101* | 59 | -25 | u
C[C@H](O)C#Cc1ccc([C@@H]2[C@@H](CO)N3CCCCN(S(=O)(=O)c4ccccc4)C[C@@H]23)cc1 | 24 | 0 | x | x | x | x | x
Cc1ccc(C2SCC(C(=O)O)N2C(=O)c2cccc(Cl)c2)cc1 (stereo unspecified) | x | x | 0 | x | x | x | x
C[C@@H]1CN([C@H](C)CO)C(=O)Cc2cc(NC(=O)C3CCCCC3)ccc2O[C@@H]1CN(C)Cc1ccc(-c2ccccc2)cc1 | 47 | -2 | 0 | x | x | x | x
Cc1cccc(-c2ccc([C@@H]3[C@@H](CO)N4CCCCN(C(=O)c5ccc6c(c5)OCO6)C[C@@H]34)cc2)c1 | 55 | 0 | x | x | x | x | x
COC(=O)C1=CC(O[C@@H]2O[C@H](CO)[C@@H](O)[C@H](O)[C@H]2O)=C[C@H]2[C@]3(C)C[C@@H](c4ccoc4)OC(=O)[C@H]3CC[C@@]12C | x | x | 0 | x | x | x | x
Cc1cccc(-n2c(C)nnc2SCC(=O)Nc2ccc(Br)cc2F)c1 | x | x | 0 | x | x | x | x
Cc1nc(C)c(C(=O)C2C(=O)C(=O)N(CCCN3CCOCC3)C2c2ccccc2)s1 (stereo unspecified) | x | x | 0 | x | x | x | x
Cc1cccc(C)c1OCC(=O)Nc1cccc(C(=O)O)c1C | x | x | -1 | x | x | x | x
CC(=O)/C=C\[C@@H]1[C@@]2(C)CCCC(C)(C)C2CC[C@@]1(C)O (stereo partly specified) | x | x | 1 | x | x | x | x
SMILES | T cruzi growth-1 | KDM4C inh | IDH1 mut inh | T cruzi growth-2 | T cruzi growth-3 | NIH3T3 tox | 3T3 cytotox 2
O=C(NCC(O)c1ccccc1)c1ccc(Cl)c(S(=O)(=O)N2CCOCC2)c1 (stereo unspecified) | x | x | 0 | x | x | x | x
Cn1c2ccccc2c2nnc(SCCN3CCCCC3)nc21 | x | x | 1 | x | x | x | x
Cc1ccccc1-c1ccc([C@H]2[C@@H](CO)N3CCCCN(S(=O)(=O)c4cn(C)cn4)C[C@H]23)cc1 | 102* | 0 | x | 61 | 14 | 8 | 44*
Cc1ccc([N+](=O)[O-])cc1NC(=O)C1CCCN(S(=O)(=O)c2ccc(F)cc2)C1 (stereo unspecified) | x | x | 0 | x | x | x | x
C[C@@H]1CCCCO[C@H](CN(C)C(=O)C2CCCCC2)[C@H](C)CN([C@H](C)CO)C(=O)c2cc(NS(=O)(=O)c3ccc(Cl)cc3)ccc2O1 | u | -1 | x | 105* | 74 | -7 | 52*
CO[C@H]1CN(C)C(=O)c2cc(NS(=O)(=O)c3ccccc3)ccc2OC[C@@H](C)N(Cc2cccnc2)C[C@H]1C | 97* | -1 | 0 | 101* | 47 | 5 | 35*
Cn1cnc(CCNC(=O)C[C@H]2CC[C@H]3[C@@H](COC[C@H](O)CN3C(=O)Nc3ccccc3)O2)c1 | 2 | 1 | x | x | x | x | x
C[C@@H]1CCCCO[C@H](CN(C)C(=O)Nc2ccccc2)[C@H](C)CN([C@@H](C)CO)C(=O)c2cc(NC(=O)Cc3ccccc3)ccc2O1 | 39 | -1 | 0 | x | x | x | x
N#C[C@H]1[C@@H](c2ccc(C#Cc3ccc(F)cc3)cc2)[C@H](CO)N1C(=O)C1CCCC1 | 93 | -3 | x | x | x | x | x
C[C@@H]1CN([C@@H](C)CO)S(=O)(=O)c2ccc(C#Cc3cccc(F)c3)cc2O[C@@H]1CN(C)S(=O)(=O)c1ccccc1F | 106* | -1 | 0 | 102* | 111* | 34* | 28
Cc1ccc(NC(=O)C(C)Sc2nnc(C)s2)cc1 (stereo unspecified) | x | x | -1 | x | x | x | x
